KCNQ1 inh = inhibitors of human KCNQ1 channel, primary screen, cell-based, thallium flux, high-throughput; Potassium voltage-gated channel subfamily KQT member 1 (Homo sapiens), P51787; CHO-K1 KCNQ1, FluxOR thallium flux fluorescence; hits give high values; B-score at 10 µM; hit rate 1.3% among 310,000; AID 2642, 2010;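 active = compounds whose thallium flux B-score, printed positive for inhibition, exceeds three library SD while starting fluorescence stays within three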;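 note: channel opened by potassium depolarization with thallium stimulus after 20 min compound exposure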
hERG rescue = hERG rescue from dofetilide block, primary screen, cell-based, CHO-hERG, FluxOR thallium flux, dofetilide IC70 | AID 1511, 2009 | Voltage-gated inwardly rectifying potassium channel KCNH2 (Homo sapiens), Q12809 | activation (rescue from dofetilide block), less the hit threshold, % at 10 µM | dofetilide IC70 present | hit rate 0.51% among 310,000;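 active = activation above the mean of controls blocked by dofetilide plus 5 SD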;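 note: thallium influx through hERG after potassium depolarization seen as dye fluorescence rise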
KCNK9 block = KCNK9 potassium channel inhibitors, primary screen, HEK293 cells, thallium flux | Potassium channel subfamily K member 9 (Homo sapiens), Q9NPC2 | FluxOR thallium flux fluorescence; hits give low values | B-score at 10 µM | hit rate 1.2% among 310,000 | AID 488922, 2010;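 active = ratio B-score over 3 SD below the library mean, with starting fluorescence within 5 SD of its mean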;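 note: negative B-score means less thallium flux so channel inhibition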
KCNQ1 pot = potentiators or activators of KCNQ1 channel, primary screen, cell-based, thallium flux, high-throughput; hit rate 0.35% among 310,000; Potassium voltage-gated channel subfamily KQT member 1 (Homo sapiens), P51787; B-score at 10 µM; AID 2648, 2010; CHO-K1 KCNQ1, thallium flux FluxOR fluorescence; hits give high values;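 active = fluorescence ratio B-score, a plate-corrected score, at least three library SD, with initial intensity B-score within 5 SD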
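Assay system: stable KCNQ1 CHO-K1 line; medium: assay buffer, equal DMSO in all wells; timing: 90 min dye loading and 20 min compound exposure, both at room temperature; technique: kinetic FluxOR thallium fluorescence, 10-s 1-Hz baseline, 110-s post-stimulus read; read-out basis: B score of baseline-normalized fluorescence ratio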
Kir21 block = inhibitors of mouse Kir2.1 inward-rectifier potassium channel; hit rate 0.85% among 310,000; AID 1672, 2009; Inward rectifier potassium channel 2 (Mus musculus), P35561; HEK293-Kir2.1, FluxOR thallium flux fluorescence; hits give low values; B-score at 10 µM;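 active = fluorescence ratio B-score at or below minus 3 SD of library scores, with starting-brightness B-score within 2 SD, cut at about -4.2 in these data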;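 note: channel flux triggered by added potassium and thallium sulfate stimulus; B-score of peak minus minimum fluorescence over baseline after thallium stimulus; more negative B-score means stronger Kir2.1 block with less thallium influx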
Target sequence (P35561 whole entry, looked up): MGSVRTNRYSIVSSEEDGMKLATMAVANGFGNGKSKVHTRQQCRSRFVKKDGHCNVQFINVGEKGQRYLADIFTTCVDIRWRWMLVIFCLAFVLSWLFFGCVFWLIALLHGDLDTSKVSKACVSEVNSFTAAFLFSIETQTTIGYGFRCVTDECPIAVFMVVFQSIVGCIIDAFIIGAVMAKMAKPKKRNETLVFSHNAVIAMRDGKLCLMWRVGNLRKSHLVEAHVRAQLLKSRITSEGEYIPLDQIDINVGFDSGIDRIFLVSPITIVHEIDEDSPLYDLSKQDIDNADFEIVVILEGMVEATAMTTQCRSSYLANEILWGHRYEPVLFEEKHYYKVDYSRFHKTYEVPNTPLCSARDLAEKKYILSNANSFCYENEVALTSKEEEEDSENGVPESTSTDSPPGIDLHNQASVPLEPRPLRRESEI
KCNK3 inh = human KCNK3 channel inhibitors, primary screen, CHO cells, FluxOR thallium flux, B-score. Potassium channel subfamily K member 3 (Homo sapiens), O14649. FluxOR fluorescence; hits give low values. B-score at 10 µM. hit rate 0.84% among 340,000;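 active = B-score under library mean minus 4 SD, starting fluorescence ratio at most library mean plus 5 SD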;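 note: more negative B-score means stronger inhibition of thallium flux through KCNK3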
* marks the source's active call; other numbers are inactive results; i = inactive; nt = no result shown. Most compounds without a hit are left out; they make up all but 3.7% or so of the library.

SMILES	KCNQ1 inh	hERG rescue	KCNK9 block	KCNQ1 pot	Kir21 block	KCNK3 inh
COc1cc(OC)cc(C(=O)NNC(=O)C(=O)Nc2cc(OC)c(Cl)cc2OC)c1	i	51*	i	32*	-1.2	i
Cc1ccc(S(=O)(=O)N2CCOCC2)cc1NC(=O)CNc1ccccc1N1CCCC1=O	nt	nt	nt	nt	nt	i
Cc1cc(C)cc(NC(=O)CN2C(=O)COc3ccc(S(=O)(=O)N4CCCC4)cc32)c1	i	-5	i	i	0.86	i
Cc1ccc(NS(=O)(=O)c2cc([N+](=O)[O-])ccc2NNC(=S)Nc2cc(C)ccc2C)c(C)c1	6*	-12	i	i	0	i
CCCc1cc(C(=O)Nc2ccc(OC)cc2[N+](=O)[O-])cs1	i	-8	i	i	0.1	i
Cc1ccccc1OCCNc1cc(N2CCN(CCO)CC2)ccc1[N+](=O)[O-]	i	-20	i	i	-3	i
Cc1ccc(N(CCC(=O)N2CCOCC2)S(=O)(=O)c2ccccc2)cc1	nt	nt	nt	nt	nt	i
O=C(/C=C/c1ccco1)N(Cc1ccc(Cl)cc1)C1CCS(=O)(=O)C1 (configuration not stated)	i	-14	i	i	-0.76	i
Cc1cc(NC(=O)Nc2cccc(C(F)(F)F)c2)n(C)n1	6*	-8	i	i	2	i
CCN(CC(=O)Nc1c(F)cccc1F)C(=O)CNC(=O)c1cccc(C)c1	i	-1	i	i	-0.48	i
C=CCn1c(SCC(N)=O)nc2sc3c(c2c1=O)CCC3	i	1	i	i	2.2	i
O=C(/C(=N/N=C/c1ccc(O)c(O)c1)c1ccccc1)c1ccccc1	i	-19	i	i	-4.8*	i
COc1cc2[nH]c(C(=O)NCc3ccccc3)cc2c(OC)c1OC	i	-3	i	i	-6.3*	i
COc1ccc(CC(=O)NNC(=O)c2ccco2)cc1OC	i	-10	i	i	0.28	i
COc1ccc(NS(=O)(=O)c2cc(NS(=O)(=O)c3cc(C(=O)O)ccc3OC)ccc2C)cc1	nt	nt	nt	nt	nt	i
COC(=O)C1=C(C)NC(C)=C(C(=O)OC)C1c1ccc(-c2cccc(Cl)c2Cl)o1	i	-7	i	i	0.52	i
Cc1cccc(NC(=S)NNC(=O)c2csc3c2CCC(C)C3)c1 (configuration not stated)	i	-1	i	20*	-1.3	i
Cc1ccsc1CN(C)C(=O)CN1C(=O)NC2(CCCCC2C)C1=O (configuration not stated)	nt	nt	nt	nt	nt	i
Cn1c(=O)c2nc3ccccc3nc2n(C)c1=O	i	-19	i	10*	-1.6	i
CCc1ccc(/C=C2\Oc3cc(OS(C)(=O)=O)ccc3C2=O)cc1	i	-5	i	i	0.23	i
Cc1nn2c(NCc3ccccn3)cc(C(C)C)nc2c1-c1ccccc1	i	-7	i	i	0.63	i
O=C1Nc2ccccc2/C1=C/c1cnc(-c2ccccc2)[nH]1	i	-5	-6.6*	i	-1.6	i
CCC(C)(C)c1ccc(OCCCC[n+]2ccc(C)cc2)c(C(C)(C)CC)c1	7*	-25	-7.7*	i	-4.9*	nt
O=C(NNC(=O)c1cc(Br)c(Br)s1)c1ccncc1	nt	nt	nt	nt	nt	i
CCc1ccc2nc(NC(=O)c3cc(C)on3)sc2c1	i	9.4*	i	29*	-0.58	i
SMILES	KCNQ1 inh	hERG rescue	KCNK9 block	KCNQ1 pot	Kir21 block	KCNK3 inh
COc1ccc(-c2noc(CN3CCCCC3)n2)cc1OC	i	-14	i	i	2.3	i
CN1CCN(c2ccc(NC(=O)c3ccc(Cl)cc3)cn2)CC1	i	7.8*	i	i	1.3	i
COc1ccc(/C=N/NC(=O)c2ccccc2)cc1CN1CCN(c2ccc(F)cc2)CC1	i	-6	i	i	-1.2	i
COc1ccc(CN2[C@@H](CC(=O)O)c3cc(C(F)(F)F)ccc3S2(=O)=O)cc1	i	6.4*	i	i	-0.48	i
Cc1ccc(C(=O)N(CCc2ccccc2)Cc2ccccc2)cc1S(=O)(=O)N1CCOCC1	nt	nt	nt	nt	nt	i
Cc1ccc(C2(CCNCc3ccc(N(C)C)cc3)CCOC(C(C)C)C2)cc1 (configuration not stated)	i	-18	i	i	-4.7*	i
Cc1cccc(C)c1NC(=O)CNC(=O)Cc1ccccc1[N+](=O)[O-]	i	-4	i	i	-0.22	i
CC(C)COCC(CN(Cc1ccccc1)c1ccccc1)N1CCCC1 (configuration not stated)	i	-17	i	i	-6.3*	i
CCN(CC)C(=O)Cn1cc(C(=O)C(=O)N2CCN(C)CC2)c2ccccc21	i	2	i	i	-0.25	i
Cc1ccc(C(=O)OCC(=O)N(C)c2ccccc2)cc1C	i	-4	i	11*	0.2	i
Cc1cc(C)c2c(=O)n(CC(=O)NCCCN3CCN(c4ccccc4F)CC3)sc2n1	i	-48	i	i	-5.5*	nt
CC1CN(c2nc(-c3ccc(Br)cc3)nnc2-c2ccccc2)CC(C)N1 (configuration not stated)	i	-23	i	i	-9.3*	i
O=C(Nc1c(C(=O)N2CCOCC2)cnn1-c1ccccc1)c1cccc(F)c1	i	-12	i	i	1.2	i
COC(=O)C1=C(N)Oc2cc(C)[nH]c(=O)c2C1c1ccccc1OC (configuration not stated)	i	-11	i	i	1.9	i
CCC(C)NC(=O)c1cc2c(=O)n3cccc(C)c3nc2s1 (configuration not stated)	i	-11	i	i	-0.09	i
CN(C)CCNC(=S)Nc1ccc(Br)cc1	i	-3	i	i	0.09	i
CC(C)Cn1c(N)c(C(=O)COC(=O)c2cc(-c3ccco3)nc3ccccc23)c(=O)n(C)c1=O	i	-12	i	i	-1.8	i
COc1ccc(CCNC(=O)C2(c3ccccc3)CC2)cc1	i	-11	i	i	-4.6*	i
Cc1noc(C)c1COC(=O)c1ccccc1Oc1ccccc1	i	-11	i	i	-5.1*	i
COc1ccc(C2(O)CCN(CC(=O)Nc3nc(-c4ccccc4)cs3)CC2)cc1	i	-12	i	i	2.2	i
Cc1cc(N2CCN(c3cccc(C)c3C)CC2)nc(-c2ccccc2)n1	i	-7	-6.6*	i	-0.37	i
COc1ccccc1C1(CC(=O)N2CCCCC2)CCOC(C(C)C)C1 (configuration not stated)	i	-9	i	i	-0.01	i
